Results: article PMC5060010 (ACS chemical biology, 2013)

Key:
mu-delta heteromer = mu-delta heteromer (Homo sapiens, UniProt P35372+P41143); test: immunocytochemical trafficking; format: cell-based; conditions: ligand 1 μM, 30 minutes at 37°C, HEK-293 cells with FL-mu and HA-delta
[1] = biological target: mu/delta opioid receptors (Homo sapiens, UniProt P35372+P41143); format: cell-based; conditions: mu/delta HEK-293 cells
Method in brief: (§1)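 Calcium release measured in HEK-293 cells stably expressing mu, or both mu and delta, opioid receptors. The dual-transfected cells came from an outside lab, and cDNA for the chimeric Gα subunit Δ6-Gαqi4-myr was used. Signal was read as fluorescence in relative fluorescence units, giving EC50 and ΔRFU. Where a mu agonist and a delta antagonist were combined, they were co-administered at equimolar levels rather than given as a pretreatment.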

mu opioid receptors = mu opioid receptors (Homo sapiens, UniProt P35372); format: cell-based; conditions: mu HEK-293 cells
Method in brief: as §1

[2] = cited from earlier work
[3] = cited from earlier work; remark: listed apart in the source

Chain of mu/delta opioid receptors (P35372 whole entry): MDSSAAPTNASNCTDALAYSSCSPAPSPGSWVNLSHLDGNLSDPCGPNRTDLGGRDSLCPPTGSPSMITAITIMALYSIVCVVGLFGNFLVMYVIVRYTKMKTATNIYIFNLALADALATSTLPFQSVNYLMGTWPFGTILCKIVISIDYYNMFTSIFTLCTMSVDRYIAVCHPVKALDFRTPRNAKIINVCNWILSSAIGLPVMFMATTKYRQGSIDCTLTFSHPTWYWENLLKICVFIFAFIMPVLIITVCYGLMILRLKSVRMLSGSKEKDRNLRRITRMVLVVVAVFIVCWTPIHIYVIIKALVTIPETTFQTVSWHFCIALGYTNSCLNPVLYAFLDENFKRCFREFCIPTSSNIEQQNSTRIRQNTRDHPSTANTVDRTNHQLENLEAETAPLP
Chain of mu/delta opioid receptors (P41143 whole entry): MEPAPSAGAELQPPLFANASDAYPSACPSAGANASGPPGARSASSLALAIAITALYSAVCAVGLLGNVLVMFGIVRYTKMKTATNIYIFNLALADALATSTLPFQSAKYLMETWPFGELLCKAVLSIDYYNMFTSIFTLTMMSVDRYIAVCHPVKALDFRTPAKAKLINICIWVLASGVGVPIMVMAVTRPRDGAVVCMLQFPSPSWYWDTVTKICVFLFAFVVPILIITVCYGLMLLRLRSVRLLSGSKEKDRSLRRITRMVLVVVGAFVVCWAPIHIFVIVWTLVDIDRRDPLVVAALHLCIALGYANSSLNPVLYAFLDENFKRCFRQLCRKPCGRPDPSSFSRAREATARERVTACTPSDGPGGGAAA
Chain of mu opioid receptors (P35372 whole entry): as the sequence (P35372 whole entry) above
Chain of mu-delta heteromer (P35372 whole entry): as above
Chain of mu-delta heteromer (P41143 whole entry): as the sequence (P41143 whole entry) above

CN1CC[C@]23c4c5ccc(O)c4O[C@H]2[C@H](NC(=O)COCC(=O)NCCCCCCCNC(=O)COCC(=O)Nc2cccc4c6c([nH]c24)[C@@H]2Oc4c(O)ccc7c4[C@@]24CCN(CC2CC2)[C@@H](C7)[C@]4(O)C6)CC[C@@]3(O)[C@H]1C5 [MDAN-21]
internalization of mu and delta cell-surface opioid receptors (mu-delta heteromer): did not produce significant internalization | calcium release ΔRFU [1]: 468 RFU | EC50 ([1]; read-out: calcium release EC50): 412 nM | calcium release ΔRFU (mu opioid receptors): 420 RFU | EC50 (mu opioid receptors; read-out: calcium release EC50): 851 nM | antinociception [2]: potent antinociception | physical dependence [2]: without tolerance, physical dependence, or place preference | tolerance ([2]; mice): does not produce tolerance | place preference [3]: without tolerance, physical dependence, or place preference
